Plk1 PBD FP – inhibitors of human Plk1 polo box domain binding | P53350 | Plk1 PBD phosphopeptide binding, fluorescence polarization | inhibition, %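 (tested at about 20 µM)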 | hit rate 0.13% among 97,000 | AID 693; in the data active = inhibition above about 34%, passing the limit was not always enough
PLK1 inh – PLK1 (human) kinase inhibition; P53350; inhibition, % at 10 µM; recombinant PLK1 kinase, TR-FRET peptide phosphorylation; hit rate 0.53% among 97,000;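 active = inhibition of 50% or more in the single-concentration screen; inactive = inhibition below 50%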;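 also: 0% = DMSO max control and 100% = H-89 dihydrochloride min control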
cytoskel mod – modifiers of cytoskeleton assembly | HUVEC TNFa F-actin phalloidin imaging, high content | inhibition, % at 2 µM | hit rate 0.18% among 91,000;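 active = inhibition above the batch mean plus 3 SD and confirmed as a hit by visual image inspection, cut at about 30% in these data, passing the limit was not always enough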
E-sel TNF inh – blocks E-selectin expression induced by TNF alpha. HUVEC TNFa-induced E-selectin immunofluorescence, high content. inhibition, % at 2 µM. hit rate 0.71% among 120,000. AID 1246;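 active = inhibition above the batch mean plus 3 SD, and confirmed as a hit on visual image review, cut at about 43% in these data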;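 also: 0% = TNF-stimulated DMSO wells and 100% = unstimulated control wells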
Rev-RRE block – HIV Rev-RRE protein-RNA interaction inhibition | Rev peptide-RRE RNA binding, FRET | inhibition, % at 8 µM | hit rate 0.79% among 97,000;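 active = inhibition above the screen-wide mean plus 3 SD, cut at about 35% in these data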;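 also: 0% = median DMSO wells and 100% = median Neomycin B control wells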
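Test system: Cy5-tagged RRE RNA duplex with fluorescein-tagged Rev peptide; Probe or stimulus: labelled Rev peptide; Schedule: 5 min preincubation and 15 min binding, 25 °C; Signal: FRET fluorescence readout; Evaluation: % inhibition from 671/540 nm acceptor-to-donor ratio, scaled between controls; Control set: DMSO and neomycin B.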
FAK blocker – blocks human focal adhesion kinase activity. AID 727. Q05397. inhibition, %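 (tested at 7 µM)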. biochemical FAK kinase activity assay. hit rate 0.84% among 97,000; in the data active = inhibition above about 19%;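 also: 0% = DMSO and 100% = reference compound high control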
Target sequence (Q05397 whole entry, looked up): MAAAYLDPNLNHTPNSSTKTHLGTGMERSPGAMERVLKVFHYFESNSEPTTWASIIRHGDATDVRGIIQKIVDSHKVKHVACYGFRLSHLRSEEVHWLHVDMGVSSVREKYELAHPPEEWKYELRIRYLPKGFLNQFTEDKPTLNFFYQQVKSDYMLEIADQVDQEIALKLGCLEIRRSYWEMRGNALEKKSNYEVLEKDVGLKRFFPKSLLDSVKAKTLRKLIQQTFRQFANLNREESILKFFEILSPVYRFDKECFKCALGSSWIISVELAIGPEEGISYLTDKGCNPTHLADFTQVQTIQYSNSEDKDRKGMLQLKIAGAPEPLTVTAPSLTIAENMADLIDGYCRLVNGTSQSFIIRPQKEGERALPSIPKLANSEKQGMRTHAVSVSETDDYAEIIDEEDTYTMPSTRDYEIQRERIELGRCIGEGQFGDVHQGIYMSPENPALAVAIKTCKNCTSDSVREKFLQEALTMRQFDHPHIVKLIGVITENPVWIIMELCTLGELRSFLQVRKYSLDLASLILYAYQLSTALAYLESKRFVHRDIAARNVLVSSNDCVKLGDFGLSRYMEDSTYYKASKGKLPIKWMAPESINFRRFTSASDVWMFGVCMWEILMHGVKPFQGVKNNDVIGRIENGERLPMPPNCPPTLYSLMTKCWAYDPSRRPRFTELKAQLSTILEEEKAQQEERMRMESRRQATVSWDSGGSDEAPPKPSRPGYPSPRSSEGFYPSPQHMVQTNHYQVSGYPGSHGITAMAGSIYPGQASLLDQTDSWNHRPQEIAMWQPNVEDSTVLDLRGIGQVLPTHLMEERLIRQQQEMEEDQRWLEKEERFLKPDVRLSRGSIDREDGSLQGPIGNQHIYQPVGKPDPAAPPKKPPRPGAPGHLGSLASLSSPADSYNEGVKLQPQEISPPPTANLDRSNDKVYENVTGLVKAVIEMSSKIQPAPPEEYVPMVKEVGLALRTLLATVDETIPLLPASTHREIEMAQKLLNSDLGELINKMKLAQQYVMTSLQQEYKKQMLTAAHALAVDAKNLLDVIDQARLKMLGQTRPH
Active calls of the source: *; [ ] = dose if it differs, or a comment. Shown are actives, neighbours in structure and some others; about 2.2% of the full set was active somewhere.

CCCCCCNS(=O)(=O)c1ccc(NC(=O)C2CCCO2)cc1 (stereo unspecified) was read as E-sel TNF inh 4.4.
For O=C(CCS(=O)(=O)c1ccccc1)Nc1nc2c(s1)COc1ccccc1-2 the results were Plk1 PBD FP 14.5, PLK1 inh -12.3, cytoskel mod 46.4*, Rev-RRE block 2.8 and FAK blocker 3.5.
Screening N#Cc1c(N)sc2c1CCN(CCc1ccccc1)C2 returned Plk1 PBD FP -31.5, PLK1 inh -3.3, cytoskel mod 0.8, E-sel TNF inh -13.7, Rev-RRE block 65.2* and FAK blocker 6.4.
Screening COc1ccc(C(=O)NCC(C)C)c(OC)c1 returned Plk1 PBD FP -6.0, PLK1 inh 0.4, cytoskel mod -16.1, E-sel TNF inh 91.1*, Rev-RRE block -3.4 and FAK blocker -2.6.
Screening CCN1CC=C2C(C#N)=C(N)C(C#N)(C#N)[C@H](c3cccc(OC)c3OC)[C@H]2C1 returned Plk1 PBD FP -19.9, PLK1 inh -12.9, cytoskel mod 2.4, E-sel TNF inh 3.7, Rev-RRE block 65.1* and FAK blocker 1.8.
Screening CN1CC=C2C(C#N)=C(N)C(C#N)(C#N)[C@H](c3cccc(Cl)c3)C2C1 (stereo partly specified) returned Plk1 PBD FP -30.3, PLK1 inh 1.8, cytoskel mod -3.4, E-sel TNF inh 7.7, Rev-RRE block 63.8* and FAK blocker -2.4.
For O=C1c2ccccc2C(=O)N1CCN1CCCCC1 the results were Plk1 PBD FP 10.5, PLK1 inh -12.0, cytoskel mod 10.7, E-sel TNF inh -5.6, Rev-RRE block 6.2 and FAK blocker -4.0.
`COCCCNCCCCOc1ccc(OCc2ccccc2)cc1` gave E-sel TNF inh 66.1*.
Screening c1ccc(-n2c(Sc3cnccn3)nnc2-c2cccs2)cc1 returned Plk1 PBD FP -5.1, PLK1 inh -23.4, cytoskel mod -12.2, E-sel TNF inh 63.3*, Rev-RRE block 2.2 and FAK blocker 12.3.
Screening Cc1ccc(-n2cnc3cc(NCc4cccs4)ccc32)cc1 returned Plk1 PBD FP -1.7, PLK1 inh 2.7, cytoskel mod 4.7, E-sel TNF inh 19.2, Rev-RRE block -3.2 and FAK blocker 3.6.
`Cc1c(Cl)cccc1N1CC(C(=O)Nc2nccs2)CC1=O` (stereo unspecified) gave Plk1 PBD FP -4.7, PLK1 inh 53.4*, cytoskel mod 29.1, Rev-RRE block 2.0 and FAK blocker -0.7.
Screening Cc1ccccc1C(=O)N/N=C/c1ccc([N+](=O)[O-])s1 returned Plk1 PBD FP 8.0, PLK1 inh -14.7, cytoskel mod 16.2, E-sel TNF inh -8.4, Rev-RRE block 10.8 and FAK blocker 2.3.
Screening Nc1nc(C(F)(F)F)c(Br)c(=O)n1N returned E-sel TNF inh -30.1.
For Cc1cccc(C(=O)NNC(=O)Nc2ccccc2)c1 the results were E-sel TNF inh 64.5*.
COc1cc2[nH]c(=O)n(CCCCCC(=O)NCCCN3CCCC3=O)c(=O)c2cc1OC was read as Plk1 PBD FP 9.4, PLK1 inh -6.3, cytoskel mod 2.7, E-sel TNF inh -14.6, Rev-RRE block -2.0 and FAK blocker -5.9.
Cc1ccc(NC(=O)NNC(=O)c2ccccc2)cc1 was read as E-sel TNF inh -28.4.
CN1CCc2c(sc3c2C(=O)NC(c2ccco2)N3)C1 (stereo unspecified) was read as Plk1 PBD FP 14.0, PLK1 inh -11.5, cytoskel mod -13.8, E-sel TNF inh -5.5, Rev-RRE block 28.3 and FAK blocker 13.4.
CSc1nnnn1-c1ccc(C(=O)O)cc1 was read as Plk1 PBD FP -30.1, PLK1 inh -13.7, E-sel TNF inh -5.2, Rev-RRE block 6.0 and FAK blocker -1.6.
`CCn1c(=O)c2c(O)cc(=O)oc2c2ccccc21` gave Plk1 PBD FP 4.0, PLK1 inh -19.3, cytoskel mod 3.4, E-sel TNF inh 32.3, Rev-RRE block 9.8 and FAK blocker 0.7.
CCOC(=O)CSc1nc2cc(OC)ccc2cc1C#N was read as Plk1 PBD FP -16.3, PLK1 inh -5.3, cytoskel mod 5.4, E-sel TNF inh 99.9*, Rev-RRE block 8.8 and FAK blocker 1.5.
Cc1c(NC2(C#N)CCCC2)c(=O)n(-c2ccccc2)n1C was read as E-sel TNF inh 10.8.
For Cc1nc(NC(=O)c2ccccc2[N+](=O)[O-])sc1C(=O)N(C)C the results were E-sel TNF inh 13.2.
`Cc1cccc2nc(CSc3nc4cc([N+](=O)[O-])ccc4s3)cn12` gave E-sel TNF inh -9.3.
For Cc1cc(SCC(=O)c2cccs2)nc2ccccc12 the results were E-sel TNF inh 75.2*.

Screening data from PubChem.
